By CC50 is commonly meant the concentration giving 50% cytotoxicity. Low values mean greater toxicity to the cells, high ones lower toxicity to the cells. One may read the EC50 as the midpoint of the concentration-response curve. Low readings indicate higher potency in that assay, high ones lower potency in that assay. As a reminder, the IC50 is the midpoint of a concentration-inhibition curve. Read a low IC50 as inhibition by little substance.

The nature of series [1]: (§1) Concentration of compound causing 50% death of uninfected cells. It is filed as cell-based. The conditions noted are these: human, CEM-SS cells (uninfected). A digest of the protocol: (§2)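 Uninfected cells of each line (CEM-SS, MT4 or PBMC) exposed to compound; CC50 taken as the concentration causing 50% death of uninfected cells.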
The subject of series [2] is MT4. Put plainly: Potency of compound against HIV-1 IIIB strain in MT-4 cells relative to AMD3100. It counts as functional, Homo sapiens. The method in brief: (§3)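 MT4 cells infected with HIV-1 IIIB. Virus-induced cytopathogenic effect scored. EC50 is the concentration protecting 50% of infected cells against cytopathogenicity. Relative potency is expressed against AMD3100.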

In series [3] the test system is MT4. As to the kind of experiment: Effective concentration of compound against HIV-1 IIIB strain in MT-4 cells. It counts as functional, cell-based. The conditions noted are these: Homo sapiens. A digest of the protocol: as §3
A further series concerns GHOST CCR5. As to the kind of experiment: Inhibitory concentration of compound against HIV-1 Ba1 strain in GHOST CCR5 cell line. It counts as functional, cell-based. Particulars: Homo sapiens. The method in brief:
(§4)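 GHOST osteosarcoma cells express CD4, CXCR4 or CCR5 plus an HIV-2 LTR-GFP reporter, grown in Dulbecco medium with 10% FCS. Seeded at 2.5 10⁵ per well; 24 h later pretreated with compound for 1 h at 37 °C. Infected with HIV-1 Lai (CXCR4) or Bal (CCR5), 2 h adsorption, washed, cultured 48 h with drug. GFP+ cells counted by flow cytometry; IC50 from median-effect plot.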

The subject of series [4] is CEM-SS. As to the kind of experiment: Potency of compound against HIV-1 LAI strain in CEM-SS cells relative to AMD3100. It counts as functional, Homo sapiens. The method in brief: (§5)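 CEM-SS cells infected with HIV-1 LAI. Virus replication followed by reverse transcriptase activity measurement. EC50 is the concentration inhibiting 50% of virus replication. Relative potency is the ratio to AMD3100.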

For series [5], the system named is GHOST CXCR4. Put plainly: Potency of compound against HIV-1 LAI strain in GHOST CXCR4 cell line relative to AMD3100. It is filed as functional, Homo sapiens. A digest of the protocol:
as §4

The subject of series [6] is PBMC. Put plainly: Potency of compound against HIV-1 89.6 strain in PBMC cells relative to AMD3100. It counts as functional, Homo sapiens. A digest of the protocol:
(§6)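 PBMC infected with dual-tropic HIV-1 89.6. Virus growth measured by reverse transcriptase activity. EC50 is the concentration protecting 50% of infected cells. Relative potency is expressed against AMD3100.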

In series [7] the test system is GHOST CXCR4. Put plainly: Inhibitory concentration of compound against HIV-1 LAI strain in GHOST CXCR4 cell line. It counts as functional, cell-based. The conditions noted are these: Homo sapiens. A digest of the protocol: as §4
For series [8], the system named is CEM-SS. Put plainly: Effective concentration of compound against HIV-1 LAI strain in CEM-SS cells. The conditions noted are these: Homo sapiens. It counts as functional, cell-based. The method in brief: as §5
The subject of series [9] is PBMC. Put plainly: Effective concentration of compound against HIV-1 89.6 strain in PBMC cells. The conditions noted are these: Homo sapiens. It counts as functional, cell-based. A digest of the protocol: as §6
Series [10] is described as follows: as §1. The conditions noted are these: human. It counts as ADME, cell-based. A digest of the protocol:
as §2

The structures appear in SMILES notation.

Take `CCOC(=O)CCCCN1CCCN(Cc2ccc(CN3CCCNCCNCCCNCC3)cc2)CCNCCCNCC1`: the CC50 in series [1], in [10] (MT4 cells (uninfected)) and in series [10] (PBMC (uninfected)) was more than 100000 nM in each case. Moreover, the Relative potency is approximately 10 in the series with MT4 [2], approximately 7 in the series on CEM-SS [4], approximately 7 in the series on GHOST CXCR4 [5] and approximately 7 in the series with PBMC [6]. Also, the figures for the EC50 in the series with MT4 [3], with CEM-SS [8] and in the series with PBMC [9] were 690 nM, 910 nM and 25 nM, respectively. Also, the IC50 in the series with GHOST CCR5 was more than 50000 nM; in the series with GHOST CXCR4 [7], 7.1 nM.

Consider `CCCCCCCCCCCCCC(=O)N[C@@H](CCCCNC(=O)CCCCN1CCCN(Cc2ccc(CN3CCCNCCNCCCNCC3)cc2)CCNCCCNCC1)C(=O)N[C@@H](CO[C@@H]1O[C@@H](CO)[C@H](O)[C@H](O)[C@@H]1O)C(=O)O`, for which the CC50 is more than 50000 nM in series [1], more than 50000 nM in [10] (MT4 cells (uninfected)) and more than 28000 nM in [10] (PBMC (uninfected)). The Relative potency in the series with MT4 [2] is reported as approximately 45; in the series on CEM-SS [4] it was approximately 40; with GHOST CXCR4 [5], approximately 90; in the series on PBMC [6], approximately 125. Besides, the EC50 in the series on MT4 [3] came to 2800 nM; with CEM-SS [8], 5200 nM; in the series on PBMC [9] it was 470 nM. Also, the IC50 in the series on GHOST CCR5 is more than 50000 nM; with GHOST CXCR4 [7], 86 nM.

In the case of `CCCCCCCCCCCCCC(=O)N[C@@H](CCCCNC(=O)CCCCN1CCCNCCN(Cc2ccc(CN3CCCNCCNCCCNCC3)cc2)CCCNCC1)C(=O)N[C@@H](CO[C@@H]1O[C@@H](CO)[C@H](O)[C@H](O)[C@@H]1O)C(=O)O`, the half-maximal cytotoxic concentration (CC50) in series [1] was more than 100000 nM; in series [10] (MT4 cells (uninfected)), more than 100000 nM; in series [10] (PBMC (uninfected)), more than 10000 nM. In addition, the Relative potency in the series with MT4 [2] is reported as approximately 45; in the series on CEM-SS [4], approximately 50; in the series on GHOST CXCR4 [5], approximately 20; in the series on PBMC [6] it was approximately 65. In addition, the EC50 in the series with MT4 [3] came out at 2900 nM; in the series with CEM-SS [8], 6000 nM; with PBMC [9], 250 nM. The IC50 was more than 10000 nM with GHOST CCR5 and 21 nM in the series on GHOST CXCR4 [7].

As for `CCCCCCCCCCCCCC(=O)N[C@@H](CO[C@@H]1O[C@@H](CO)[C@H](O)[C@H](O)[C@@H]1O)C(=O)O`, the 50% cytotoxic concentration (CC50) in [1] and in series [10] (MT4 cells (uninfected)) was more than 100000 nM in each case. Further, the EC50 in the series with MT4 [3] was more than 100000 nM; with CEM-SS [8] it was 10000 nM.

`c1cc(CN2CCCNCCNCCCNCC2)ccc1CN1CCCNCCNCCCNCC1` [PLERIXAFOR]: the CC50 in series [1], in [10] (MT4 cells (uninfected)) and in series [10] (PBMC (uninfected)) was more than 10000 nM in each case. The EC50 with MT4 [3] amounted to 65 nM; in the series with CEM-SS [8] it was 127 nM; in the series on PBMC [9] it was 3.8 nM. Also, the IC50 was more than 5000 nM with GHOST CCR5 and 0.95 nM in the series on GHOST CXCR4 [7].

On to `Cc1cn([C@H]2C[C@H](N=[N+]=[N-])[C@@H](CO)O2)c(=O)[nH]c1=O` [ZIDOVUDINE], for which the EC50 with MT4 [3] turned out to be 9.9 nM; in the series on CEM-SS [8], 6.3 nM; in the series on PBMC [9], 24 nM.
